Source: ChEMBL document CHEMBL5034013, “Discovery of VNRX-7145 (VNRX-5236 Etzadroxil): An Orally Bioavailable β-Lactamase Inhibitor for Enterobacterales Expressing Ambler Class A, C, and D Enzymes” (J Med Chem, 2021)

Key:
Escherichia coli [1] = experiment: Antibacterial activity against Escherichia coli 786978 expressing KPC assessed as concentration required to restore ceftibuten activity incubated for 16 to 20 hrs in presence of 1 ug/ml ceftibuten by broth microdilution method; format: functional; settings: time 16-20 hrs
[2] = Inhibition of bacterial beta-lactamase OXA-48 using nitrocefin as substrate preincubated for 15 mins followed by substrate addition and measured after 10 mins by spectrophotometric analysis; design: species or system Bacteria
Procedure, shortened: (§1)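 IC50 is the mean of duplicate runs on separate days. A run was repeated automatically if it differed by more than 20% from the previous result.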

Klebsiella pneumoniae [3] = experiment: Antibacterial activity against Klebsiella pneumoniae 845661 expressing KPC assessed as concentration required to restore ceftibuten activity incubated for 16 to 20 hrs in presence of 1 ug/ml ceftibuten by broth microdilution method; format: functional; settings: time 16-20 hrs
Klebsiella pneumoniae [4] = experiment: Antibacterial activity against Klebsiella pneumoniae expressing SHV-12/TEM-1 assessed as concentration required to restore ceftibuten activity incubated for 16 to 20 hrs in presence of 1 ug/ml ceftibuten by broth microdilution method; format: functional; settings: time 16-20 hrs
Escherichia coli [5] = experiment: Antibacterial activity against Escherichia coli 849121 expressing KPC assessed as concentration required to restore ceftibuten activity incubated for 16 to 20 hrs in presence of 1 ug/ml ceftibuten by broth microdilution method; format: functional; settings: time 16-20 hrs
Klebsiella pneumoniae [6] = experiment: Antibacterial activity against Klebsiella pneumonia 217917 expressing CMY-2/TEM-1 assessed as concentration required to restore ceftibuten activity incubated for 16 to 20 hrs in presence of 1 ug/ml ceftibuten by broth microdilution method; format: functional; settings: time 16-20 hrs
Procedure, shortened: (§2)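 Tested against a 25-strain challenge panel of clinical E. coli and K. pneumoniae isolates carrying ESBL (n = 5), KPC (n = 11), class C (n = 4) or OXA-48 (n = 5) β-lactamases. Ceftibuten was held at 1 μg/mL while the BLI concentration varied. The read-out was the BLI concentration that rescued ceftibuten activity.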

Escherichia coli [7] = experiment: Antibacterial activity against Escherichia coli expressing AmpC/SHV-12/CTX-M-15/TEM-1 assessed as concentration required to restore ceftibuten activity incubated for 16 to 20 hrs in presence of 1 ug/ml ceftibuten by broth microdilution method; format: functional; settings: time 16-20 hrs
Escherichia coli [8] = experiment: Antibacterial activity against Escherichia coli 664507 expressing OXA-48 assessed as concentration required to restore ceftibuten activity incubated for 16 to 20 hrs in presence of 1 ug/ml ceftibuten by broth microdilution method; format: functional; settings: time 16-20 hrs; procedure, shortened: as §2
Escherichia coli [9] = experiment: Antibacterial activity against Escherichia coli expressing TEM-1/SHV-12 assessed as concentration required to restore ceftibuten activity incubated for 16 to 20 hrs in presence of 1 ug/ml ceftibuten by broth microdilution method; format: functional; settings: time 16-20 hrs
Klebsiella pneumoniae [10] = experiment: Antibacterial activity against Klebsiella pneumoniae expressing SHV-5/KPC-2/TEM-1 assessed as concentration required to restore ceftibuten activity incubated for 16 to 20 hrs in presence of 1 ug/ml ceftibuten by broth microdilution method; format: functional; settings: time 16-20 hrs
Klebsiella pneumoniae [11] = experiment: Antibacterial activity against Klebsiella pneumoniae 845670 expressing KPC assessed as concentration required to restore ceftibuten activity incubated for 16 to 20 hrs in presence of 1 ug/ml ceftibuten by broth microdilution method; format: functional; settings: time 16-20 hrs
Klebsiella pneumoniae [12] = experiment: Antibacterial activity against Klebsiella pneumoniae expressing OXA-48 assessed as concentration required to restore ceftibuten activity incubated for 16 to 20 hrs in presence of 1 ug/ml ceftibuten by broth microdilution method; format: functional; settings: time 16-20 hrs
Klebsiella pneumoniae [13] = experiment: Antibacterial activity against Klebsiella pneumoniae expressing SHV-12/TEM-1/KPC-2/AmpC assessed as concentration required to restore ceftibuten activity incubated for 16 to 20 hrs in presence of 1 ug/ml ceftibuten by broth microdilution method; format: functional; settings: time 16-20 hrs
Escherichia coli [14] = experiment: Antibacterial activity against Escherichia coli expressing CTX-M-2 assessed as concentration required to restore ceftibuten activity incubated for 16 to 20 hrs in presence of 1 ug/ml ceftibuten by broth microdilution method; format: functional; settings: time 16-20 hrs
Klebsiella pneumoniae [15] = experiment: Antibacterial activity against Klebsiella pneumoniae 196477 expressing AmpC/CMY-2/TEM-1/CTX-M-15 assessed as concentration required to restore ceftibuten activity incubated for 16 to 20 hrs in presence of 1 ug/ml ceftibuten by broth microdilution method; format: functional; settings: time 16-20 hrs
Klebsiella pneumoniae [16] = experiment: Antibacterial activity against Klebsiella pneumonia DOV expressing OXA-48 assessed as concentration required to restore ceftibuten activity incubated for 16 to 20 hrs in presence of 1 ug/ml ceftibuten by broth microdilution method; format: functional; settings: time 16-20 hrs; procedure, shortened: as §2
Klebsiella pneumoniae [17] = experiment: Antibacterial activity against Klebsiella pneumoniae expressing SHV-11/TEM-1/KPC-3 assessed as concentration required to restore ceftibuten activity incubated for 16 to 20 hrs in presence of 1 ug/ml ceftibuten by broth microdilution method; format: functional; settings: time 16-20 hrs
Klebsiella pneumoniae [18] = experiment: Antibacterial activity against Klebsiella pneumoniae expressing SHV-1/TEM-1/KPC-2 assessed as concentration required to restore ceftibuten activity incubated for 16 to 20 hrs in presence of 1 ug/ml ceftibuten by broth microdilution method; format: functional; settings: time 16-20 hrs
Escherichia coli [19] = experiment: Antibacterial activity against Escherichia coli expressing CTX-M-15/TEM-1 assessed as concentration required to restore ceftibuten activity incubated for 16 to 20 hrs in presence of 1 ug/ml ceftibuten by broth microdilution method; format: functional; settings: time 16-20 hrs
Klebsiella pneumoniae [20] = experiment: Antibacterial activity against Klebsiella pneumoniae expressing TEM-1/SHV-12 assessed as concentration required to restore ceftibuten activity incubated for 16 to 20 hrs in presence of 1 ug/ml ceftibuten by broth microdilution method; format: functional; settings: time 16-20 hrs
Klebsiella pneumoniae [21] = experiment: Antibacterial activity against Klebsiella pneumonia SI-C05 expressing OXA-48 assessed as concentration required to restore ceftibuten activity incubated for 16 to 20 hrs in presence of 1 ug/ml ceftibuten by broth microdilution method; format: functional; settings: time 16-20 hrs; procedure, shortened: as §2
Klebsiella pneumoniae [22] = experiment: Antibacterial activity against Klebsiella pneumoniae 156309 expressing SHV-11/TEM-1/KPC-2 assessed as concentration required to restore ceftibuten activity incubated for 16 to 20 hrs in presence of 1 ug/ml ceftibuten by broth microdilution method; format: functional; settings: time 16-20 hrs
Klebsiella pneumoniae [23] = experiment: Antibacterial activity against Klebsiella pneumoniae expressing KPC-3/TEM-1/AmpC assessed as concentration required to restore ceftibuten activity incubated for 16 to 20 hrs in presence of 1 ug/ml ceftibuten by broth microdilution method; format: functional; settings: time 16-20 hrs
Escherichia coli [24] = experiment: Antibacterial activity against Escherichia coli 664520 expressing OXA-48 assessed as concentration required to restore ceftibuten activity incubated for 16 to 20 hrs in presence of 1 ug/ml ceftibuten by broth microdilution method; format: functional; settings: time 16-20 hrs; procedure, shortened: as §2
Escherichia coli [25] = experiment: Antibacterial activity against Escherichia coli J53 expressing SHV-5/TEM-1/AmpC assessed as concentration required to restore ceftibuten activity incubated for 16 to 20 hrs in presence of 1 ug/ml ceftibuten by broth microdilution method; format: functional; settings: time 16-20 hrs
[26] = Inhibition of bacterial beta-lactamase SHV-5 using cefotaxime as substrate preincubated for 15 mins followed by substrate addition and measured after 10 mins by spectrophotometric analysis; design: species or system Bacteria; procedure, shortened: as §1
Escherichia coli [27] = experiment: Antibacterial activity against Escherichia coli SI-P026TC expressing CMY-2/TEM-1 assessed as concentration required to restore ceftibuten activity incubated for 16 to 20 hrs in presence of 1 ug/ml ceftibuten by broth microdilution method; format: functional; settings: time 16-20 hrs
[28] = Inhibition of bacterial beta-lactamase AmpC using nitrocefin as substrate preincubated for 15 mins followed by substrate addition and measured after 10 mins by spectrophotometric analysis; design: species or system Bacteria; procedure, shortened: as §1
[29] = Inhibition of bacterial beta-lactamase KPC-2 using imipenem as substrate preincubated for 15 mins followed by substrate addition and measured after 10 mins by spectrophotometric analysis; design: species or system Bacteria; procedure, shortened: as §1
Escherichia coli [30] = experiment: (§3) In vivo antibacterial activity against Escherichia coli expressing TEM-1/CTX-M-15 infected in C3H/HeJ mouse assessed as log10 reduction in CFU in kidney administration of compound:ceftibuten 1:1 ratio at 1 to 300 mg/kg, sc every 12 hrs for 3 days starting from 4 days post infection and measured at 7 days post infection (reference value: 6.7 log10CFU); format: functional; settings: dose 1-300 mg/kg; time 3 day
Escherichia coli [31] = experiment: as §3, with “urine” for “kidney”; format: functional; settings: dose 1-300 mg/kg; time 3 day
[32] = AUC in mouse at 1.2 mg/kg, sc; format: ADME, organism-based; design: dose 1.2 mg/kg; settings: in vivo
[33] = Apparent permeability across apical to basolateral side in human Caco-2 cells at 5 uM measured after 2 hrs by LC-MS/MS method; format: ADME, cell-based; settings: caco-2, 2 h
Escherichia coli [34] = experiment: In vivo antibacterial activity against Escherichia coli expressing TEM-1/CTX-M-15 infected in C3H/HeJ mouse assessed as log10 reduction in CFU in bladder administration of compound:ceftibuten 1:1 ratio at 1 to 300 mg/kg, sc every 12 hrs for 3 days starting from 4 days post infection and measured at 7 days post infection (reference value: 5.8 log10CFU); settings: dose 1-300 mg/kg; time 3 day
[35] = AUC in mouse at 12 mg/kg, sc; format: ADME, organism-based; design: dose 12 mg/kg; settings: in vivo
Procedure, shortened: (§4)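 Single-dose pharmacokinetics of the parent BLI in mice given subcutaneously at 1.2, 12 and 38 mg/kg. The AUC is reported in mg∗h/L and was used to check dose proportionality. The study was run to choose dosing regimens for the murine ascending UTI efficacy model.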

[36] = AUC in mouse at 38 mg/kg, sc; format: ADME, organism-based; design: dose 38 mg/kg; settings: in vivo; procedure, shortened: as §4
[37] = Apparent permeability across basolateral to apical side in human Caco-2 cells at 5 uM measured after 2 hrs by LC-MS/MS method; format: ADME, cell-based; settings: caco-2, 2 h

Structure (SMILES)	Activity (Escherichia coli [1])	Activity (Klebsiella pneumoniae [3])	Activity (Klebsiella pneumoniae [4])	Activity (Escherichia coli [5])	Activity (Klebsiella pneumoniae [6])	Activity (Escherichia coli [7])	Activity (Escherichia coli [8])	Activity (Escherichia coli [9])	Activity (Klebsiella pneumoniae [10])	Activity (Klebsiella pneumoniae [11])	Activity (Klebsiella pneumoniae [12])	Activity (Klebsiella pneumoniae [13])	Activity (Escherichia coli [14])	Activity (Klebsiella pneumoniae [15])	Activity (Klebsiella pneumoniae [16])	Activity (Klebsiella pneumoniae [17])	Activity (Klebsiella pneumoniae [18])	Activity (Escherichia coli [19])	Activity (Klebsiella pneumoniae [20])	Activity (Klebsiella pneumoniae [21])	other results
CC(=O)CCC(=O)N[C@H]1Cc2cccc(C(=O)O)c2OB1O	1 µg/mL	4 µg/mL	0.06 µg/mL	<=0.002 ug ml-1	0.12 µg/mL	0.016 µg/mL	0.06 µg/mL	0.016 µg/mL	<=0.002 ug ml-1	<=0.002 ug ml-1	4 µg/mL	0.5 µg/mL	<=0.002 ug ml-1	0.06 µg/mL	0.06 µg/mL	0.25 µg/mL	4 µg/mL	0.12 µg/mL	0.016 µg/mL	0.06 µg/mL	IC50 [2]: 1450 nM; Activity (Klebsiella pneumoniae [22]): 2 µg/mL; Activity (Klebsiella pneumoniae [23]): 0.5 µg/mL; Activity (Escherichia coli [24]): 4 µg/mL; Activity (Escherichia coli [25]): 0.03 µg/mL; IC50 [26]: 25 nM; Activity (Escherichia coli [27]): 0.5 µg/mL; IC50 [28]: 8 nM; IC50 [29]: 116 nM
CCC(=O)N[C@H]1Cc2cccc(C(=O)O)c2OB1O [LEDABORBACTAM]	0.5 µg/mL	2 µg/mL	0.06 µg/mL	<=0.002 ug ml-1	0.12 µg/mL	0.016 µg/mL	0.03 µg/mL	0.03 µg/mL	<=0.002 ug ml-1	<=0.002 ug ml-1	1 µg/mL	0.25 µg/mL	0.004 µg/mL	0.016 µg/mL	0.016 µg/mL	0.06 µg/mL	1 µg/mL	0.12 µg/mL	0.016 µg/mL	0.03 µg/mL	Activity (Escherichia coli [30]): 2 log10CFU/ml; Activity (Escherichia coli [31]): 4 log10CFU/ml; AUC [32]: 7.8 mg·h/L; Papp [33]: 0.11 10^-6 cm/s; Activity (Escherichia coli [34]): 3.2 log10CFU/ml; AUC [35]: 76 mg·h/L; AUC [36]: 250 mg·h/L; Papp [37]: 0.15 10^-6 cm/s; Activity (Klebsiella pneumoniae [22]): 0.5 µg/mL; Activity (Klebsiella pneumoniae [23]): 0.5 µg/mL; Activity (Escherichia coli [24]): 1 µg/mL; Activity (Escherichia coli [25]): 0.03 µg/mL; IC50 [26]: 126 nM; Activity (Escherichia coli [27]): 0.5 µg/mL; IC50 [29]: 80 nM
